Data: ChEMBL document CHEMBL1157765, “Synthesis of DOTA-conjugated multimeric [Tyr3]octreotide peptides via a combination of Cu(I)-catalyzed "click" cycloaddition and thio acid/sulfonyl azide "sulfo-click" amidation and their in vivo evaluation” (J Med Chem, 2010)
Values belong to the compound of their own block, whether it stands above or below them.

Assays:
[1] = target: Somatostatin receptor type 2 (Rattus norvegicus, UniProt P30680); experiment: Displacement of [111In]DOTA0,Tyr3]octreotide from SSTR2 receptor in rat AR42J cells; type: cell-based, AR-42J
Sequence of Somatostatin receptor type 2 (P30680 whole entry): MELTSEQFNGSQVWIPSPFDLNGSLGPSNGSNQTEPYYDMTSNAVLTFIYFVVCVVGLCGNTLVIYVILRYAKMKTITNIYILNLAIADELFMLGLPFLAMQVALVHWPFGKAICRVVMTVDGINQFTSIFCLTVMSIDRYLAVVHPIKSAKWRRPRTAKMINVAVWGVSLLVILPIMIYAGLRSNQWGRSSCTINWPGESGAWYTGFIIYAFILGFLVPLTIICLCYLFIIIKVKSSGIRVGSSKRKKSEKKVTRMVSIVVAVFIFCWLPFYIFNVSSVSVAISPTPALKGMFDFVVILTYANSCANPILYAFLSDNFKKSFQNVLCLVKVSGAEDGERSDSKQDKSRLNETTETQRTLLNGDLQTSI
How it was run: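 AR42J cells (DMEM, 10% FCS, 37 °C, 5% CO₂) seeded 8 × 10⁵/well and grown to confluence, washed with DMEM + 0.1% BSA. Incubated 3 h at 37 °C with [¹¹¹In-DOTA⁰,Tyr³]octreotide tracer (40 000 dpm) and unlabeled peptide at 0.1-300 nM. Washed twice; cell-bound activity γ-counted. IC₅₀ from fitted sigmoidal displacement curves with 95% CI.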

[2] = Octanol-water partition coefficient, log D at pH 7.4; type: physicochemical
How it was run: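 ¹¹¹In-labeled conjugate (~148 kBq) in PBS pH 7.4 mixed 1:1 with n-octanol and shaken 2 min. Phases separated by centrifugation (5 min, 250g); triplicate aliquots of each layer γ-counted. log D = log₁₀(octanol counts/aqueous counts), from at least two independent experiments.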

Blood [3] = experiment: Biodistribution in blood of BALB/c mouse bearing rat AR42J cells at 0.37 MBq, iv after 2 hrs; type: ADME, organism-based, AR-42J; settings: in vivo
How it was run: (§1)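 AR42J tumor grown in right flank of male BALB/c nude mice (20-25 g, 6-8 weeks) by sc injection of 5 × 10⁶ cells; used after ~2 weeks at 4-6 mm diameter. Groups of five received 0.37 MBq (0.1 μg) ¹¹¹In-DOTA conjugate iv via tail vein (labeled in 0.25 M NH₄OAc pH 5.5, 95 °C, 15 min). Tissues dissected at 2, 6 or 24 h, weighed, γ-counted against 1% injected-activity standards; %ID/g, mean ± SD.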

[4] = Biodistribution in tumor of BALB/c mouse bearing rat AR42J cells at 0.37 MBq, iv after 2 hrs; type: ADME, organism-based, Neoplasm, AR-42J; settings: in vivo; how it was run: as §1
Pancreas [5] = experiment: Biodistribution in pancreas of BALB/c mouse bearing rat AR42J cells at 0.37 MBq, iv after 2 hrs; type: ADME, organism-based, AR-42J; settings: in vivo; how it was run: as §1
[6] = Biodistribution in adrenal gland of BALB/c mouse bearing rat AR42J cells at 0.37 MBq, iv after 2 hrs; type: ADME, organism-based, AR-42J; settings: in vivo; how it was run: as §1
Kidney [7] = experiment: Biodistribution in kidney of BALB/c mouse bearing rat AR42J cells at 0.37 MBq, iv after 2 hrs; type: ADME, organism-based, AR-42J; settings: in vivo; how it was run: as §1
Liver [8] = experiment: Biodistribution in liver of BALB/c mouse bearing rat AR42J cells at 0.37 MBq, iv after 2 hrs; type: ADME, organism-based, AR-42J; settings: in vivo; how it was run: as §1
Stomach [9] = experiment: Biodistribution in stomach of BALB/c mouse bearing rat AR42J cells at 0.37 MBq, iv after 2 hrs; type: ADME, organism-based, AR-42J; settings: in vivo; how it was run: as §1
Blood [10] = experiment: Biodistribution in blood of BALB/c mouse bearing rat AR42J cells at 0.37 MBq, iv after 6 hrs; type: ADME, organism-based, AR-42J; settings: in vivo; how it was run: as §1
[11] = Biodistribution in tumor of BALB/c mouse bearing rat AR42J cells at 0.37 MBq, iv after 6 hrs; type: ADME, organism-based, Neoplasm, AR-42J; settings: in vivo; how it was run: as §1
Pancreas [12] = experiment: Biodistribution in pancreas of BALB/c mouse bearing rat AR42J cells at 0.37 MBq, iv after 6 hrs; type: ADME, organism-based, AR-42J; settings: in vivo; how it was run: as §1
[13] = Biodistribution in adrenal gland of BALB/c mouse bearing rat AR42J cells at 0.37 MBq, iv after 6 hrs; type: ADME, organism-based, AR-42J; settings: in vivo; how it was run: as §1
Kidney [14] = experiment: Biodistribution in kidney of BALB/c mouse bearing rat AR42J cells at 0.37 MBq, iv after 6 hrs; type: ADME, organism-based, AR-42J; settings: in vivo; how it was run: as §1
Liver [15] = experiment: Biodistribution in liver of BALB/c mouse bearing rat AR42J cells at 0.37 MBq, iv after 6 hrs; type: ADME, organism-based, AR-42J; settings: in vivo; how it was run: as §1
Stomach [16] = experiment: Biodistribution in stomach of BALB/c mouse bearing rat AR42J cells at 0.37 MBq, iv after 6 hrs; type: ADME, organism-based, AR-42J; settings: in vivo; how it was run: as §1
Blood [17] = experiment: Biodistribution in blood of BALB/c mouse bearing rat AR42J cells at 0.37 MBq, iv after 24 hrs; type: ADME, organism-based, AR-42J; settings: in vivo; how it was run: as §1
[18] = Biodistribution in tumor of BALB/c mouse bearing rat AR42J cells at 0.37 MBq, iv after 24 hrs; type: ADME, organism-based, Neoplasm, AR-42J; settings: in vivo; how it was run: as §1
Pancreas [19] = experiment: Biodistribution in pancreas of BALB/c mouse bearing rat AR42J cells at 0.37 MBq, iv after 24 hrs; type: ADME, organism-based, AR-42J; settings: in vivo; how it was run: as §1
[20] = Biodistribution in adrenal gland of BALB/c mouse bearing rat AR42J cells at 0.37 MBq, iv after 24 hrs; type: ADME, organism-based, AR-42J; settings: in vivo; how it was run: as §1
Kidney [21] = experiment: Biodistribution in kidney of BALB/c mouse bearing rat AR42J cells at 0.37 MBq, iv after 24 hrs; type: ADME, organism-based, AR-42J; settings: in vivo; how it was run: as §1
Liver [22] = experiment: Biodistribution in liver of BALB/c mouse bearing rat AR42J cells at 0.37 MBq, iv after 24 hrs; type: ADME, organism-based, AR-42J; settings: in vivo; how it was run: as §1
Stomach [23] = experiment: Biodistribution in stomach of BALB/c mouse bearing rat AR42J cells at 0.37 MBq, iv after 24 hrs; type: ADME, organism-based, AR-42J; settings: in vivo; how it was run: as §1
Blood [24] = experiment: Biodistribution in blood of BALB/c mouse bearing rat AR42J cells at 0.37 MBq, iv after 2 hrs under cold condition; type: ADME, organism-based, AR-42J; settings: in vivo
How it was run: (§2)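 Receptor block: groups of three AR42J tumor-bearing male BALB/c nude mice co-injected iv via tail vein with 0.37 MBq (0.1 μg) ¹¹¹In-DOTA conjugate plus 50 μg octreotide. Killed by CO₂/O₂ at 2 h; blood, tumor and tissues dissected, weighed and γ-counted against 1% injected-activity standards; %ID/g reported as mean ± SD.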

[25] = Biodistribution in tumor of BALB/c mouse bearing rat AR42J cells at 0.37 MBq, iv after 2 hrs under cold condition; type: ADME, organism-based, Neoplasm, AR-42J; settings: in vivo; how it was run: as §2
Pancreas [26] = experiment: Biodistribution in pancreas of BALB/c mouse bearing rat AR42J cells at 0.37 MBq, iv after 2 hrs under cold condition; type: ADME, organism-based, AR-42J; settings: in vivo; how it was run: as §2
[27] = Biodistribution in adrenal gland of BALB/c mouse bearing rat AR42J cells at 0.37 MBq, iv after 2 hrs under cold condition; type: ADME, organism-based, AR-42J; settings: in vivo; how it was run: as §2
Kidney [28] = experiment: Biodistribution in kidney of BALB/c mouse bearing rat AR42J cells at 0.37 MBq, iv after 2 hrs under cold condition; type: ADME, organism-based, AR-42J; settings: in vivo; how it was run: as §2
Liver [29] = experiment: Biodistribution in liver of BALB/c mouse bearing rat AR42J cells at 0.37 MBq, iv after 2 hrs under cold condition; type: ADME, organism-based, AR-42J; settings: in vivo; how it was run: as §2
Stomach [30] = experiment: Biodistribution in stomach of BALB/c mouse bearing rat AR42J cells at 0.37 MBq, iv after 2 hrs under cold condition; type: ADME, organism-based, AR-42J; settings: in vivo; how it was run: as §2
Spleen [31] = experiment: Biodistribution in spleen of BALB/c mouse bearing rat AR42J cells at 0.37 MBq, iv after 2 hrs; type: ADME, organism-based, AR-42J; settings: in vivo; how it was run: as §1
Spleen [32] = experiment: Biodistribution in spleen of BALB/c mouse bearing rat AR42J cells at 0.37 MBq, iv after 6 hrs; type: ADME, organism-based, AR-42J; settings: in vivo; how it was run: as §1
Spleen [33] = experiment: Biodistribution in spleen of BALB/c mouse bearing rat AR42J cells at 0.37 MBq, iv after 24 hrs; type: ADME, organism-based, AR-42J; settings: in vivo; how it was run: as §1
Spleen [34] = experiment: Biodistribution in spleen of BALB/c mouse bearing rat AR42J cells at 0.37 MBq, iv after 2 hrs under cold condition; type: ADME, organism-based, AR-42J; settings: in vivo; how it was run: as §2

IC50 [1]: 14 nM | logD [2]: -0.71 | Drug uptake (Blood [3]): 0.27 % ID/g | Drug uptake [4]: 0.52 % ID/g | Drug uptake (Pancreas [5]): 1.02 % ID/g | Drug uptake [6]: 4.05 % ID/g | Drug uptake (Kidney [7]): 4.62 % ID/g | Drug uptake (Liver [8]): 47.6 % ID/g | Drug uptake (Stomach [9]): 1.04 % ID/g | Drug uptake (Blood [10]): 0.62 % ID/g | Drug uptake [11]: 1.03 % ID/g | Drug uptake (Pancreas [12]): 2.04 % ID/g | Drug uptake [13]: 18.98 % ID/g | Drug uptake (Kidney [14]): 7.65 % ID/g | Drug uptake (Liver [15]): 70.97 % ID/g | Drug uptake (Stomach [16]): 1.4 % ID/g | Drug uptake (Blood [17]): 2.52 % ID/g | Drug uptake [18]: 1.53 % ID/g | Drug uptake (Pancreas [19]): 1.17 % ID/g | Drug uptake [20]: 11.39 % ID/g | Drug uptake (Kidney [21]): 10.6 % ID/g | Drug uptake (Liver [22]): 52.71 % ID/g | Drug uptake (Stomach [23]): 1.13 % ID/g | Drug uptake (Blood [24]): 0.44 % ID/g | Drug uptake [25]: 1.19 % ID/g | Drug uptake (Pancreas [26]): 0.29 % ID/g | Drug uptake [27]: 54.56 % ID/g | Drug uptake (Kidney [28]): 7.44 % ID/g | Drug uptake (Liver [29]): 2.96 % ID/g | Drug uptake (Stomach [30]): 3.02 % ID/g | Drug uptake (Spleen [31]): 16.84 % ID/g | Drug uptake (Spleen [32]): 23.92 % ID/g | Drug uptake (Spleen [33]): 20.26 % ID/g | Drug uptake (Spleen [34]): 23.45 % ID/g
Compound: C[C@@H](O)[C@@H]1NC(=O)[C@H](CCCCN)NC(=O)[C@@H](Cc2c[nH]c3ccccc23)NC(=O)[C@H](Cc2ccc(O)cc2)NC(=O)[C@@H](NC(=O)[C@@H](Cc2ccccc2)NC(=O)CCCCCn2cc(COc3cc(OCc4cn(CCCCCC(=O)N[C@H](Cc5ccccc5)C(=O)N[C@H]5CSSC[C@@H](C(=O)N[C@H](CO)[C@@H](C)O)NC(=O)[C@H]([C@@H](C)O)NC(=O)[C@H](CCCCN)NC(=O)[C@@H](Cc6c[nH]c7ccccc67)NC(=O)[C@H](Cc6ccc(O)cc6)NC5=O)nn4)cc(C(=O)NCCOc4cc(OCCNC(=O)c5cc(OCc6cn(CCCCCC(=O)N[C@H](Cc7ccccc7)C(=O)N[C@H]7CSSC[C@@H](C(=O)N[C@H](CO)[C@@H](C)O)NC(=O)[C@H]([C@@H](C)O)NC(=O)[C@H](CCCCN)NC(=O)[C@@H](Cc8c[nH]c9ccccc89)NC(=O)[C@H](Cc8ccc(O)cc8)NC7=O)nn6)cc(OCc6cn(CCCCCC(=O)N[C@H](Cc7ccccc7)C(=O)N[C@H]7CSSC[C@@H](C(=O)N[C@H](CO)[C@@H](C)O)NC(=O)[C@H]([C@@H](C)O)NC(=O)[C@H](CCCCN)NC(=O)[C@@H](Cc8c[nH]c9ccccc89)NC(=O)[C@H](Cc8ccc(O)cc8)NC7=O)nn6)c5)cc(C(=O)NS(=O)(=O)CCNC(=O)CN5CCN(CC(=O)O)CCN(CC(=O)O)CCN(CC(=O)O)CC5)c4)c3)nn2)CSSC[C@@H](C(=O)N[C@H](CO)[C@@H](C)O)NC1=O

logD [2]: -3.59
Compound: C[C@@H](O)[C@@H]1NC(=O)[C@H](CCCCN)NC(=O)[C@@H](Cc2c[nH]c3ccccc23)NC(=O)[C@H](Cc2ccc(O)cc2)NC(=O)[C@@H](NC(=O)[C@@H](Cc2ccccc2)NC(=O)CCCCCn2cc(CO)nn2)CSSC[C@@H](C(=O)N[C@H](CO)[C@@H](C)O)NC1=O
